Here are results for two compounds from ChEMBL document CHEMBL4422661, “Design and Synthesis of a Novel and Selective Kappa Opioid Receptor (KOR) Antagonist (BTRX-335140)” (J Med Chem, 2019).

The nature of data set [1]: Volume of distribution at steady state in Sprague-Dawley rat at 1 mg/kg, iv by LC-MS/MS analysis. To be noted: in vivo. Format: ADME, organism-based. In short, it runs like this: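 Male Sprague-Dawley rats (350–400 g) received the monotartrate salt in 10:10:80 DMSO/Tween 80/water at 1 mg ml⁻¹, 1 mg kg⁻¹ i.v. or 2 mg kg⁻¹ p.o. Peripheral whole blood was sampled at 5, 15 and 30 min and 1, 2, 4, 6 and 8 h after dosing.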

Data set [2] is described as follows: AUCt in Sprague-Dawley rat at 1 mg/kg, iv by LC-MS/MS analysis. To be noted: in vivo. Format: ADME, organism-based. An outline of the steps:
(§1)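 Whole blood (250 μL) drawn via jugular vein cannula, n = 3. The iv route was sampled at 5, 15 and 30 min and 1, 2, 4, 8 and 24 h; the oral route at 15 and 30 min and 1, 2, 4, 8 and 24 h. LC-MS/MS quantitation.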

A short description of data set [3]: Cmax in Sprague-Dawley rat at 5 mg/kg, po by LC-MS/MS analysis. Format: ADME, organism-based. Also noted: dose 5 mg/kg, route oral. To be noted: in vivo.
The nature of data set [4]: AUCt in Sprague-Dawley rat at 5 mg/kg, po by LC-MS/MS analysis. Format: ADME, organism-based. To be noted: in vivo. An outline of the steps: as §1
A short description of data set [5]: Oral bioavailability in Sprague-Dawley rat at 5 mg/kg by LC-MS/MS analysis. Format: ADME, organism-based. The conditions noted are these: in vivo.
Data set [6] in a line: AUCt in C57B16 mouse at 3 mg/kg, iv by LC-MS/MS analysis. To be noted: in vivo. Format: ADME, organism-based.
Data set [7] in a line: Volume of distribution at steady state in C57B16 mouse at 3 mg/kg, iv by LC-MS/MS analysis. To be noted: in vivo. Format: ADME, organism-based.
Data set [8] in a line: Cmax in C57B16 mouse at 10 mg/kg, po by LC-MS/MS analysis. To be noted: in vivo. Also noted: dose 10 mg/kg, route oral. Format: ADME, organism-based.
Data set [9] is described as follows: AUCt in C57B16 mouse at 10 mg/kg, po by LC-MS/MS analysis. Format: ADME, organism-based. To be noted: in vivo.
Data set [10] in a line: Oral bioavailability in C57B16 mouse at 10 mg/kg by LC-MS/MS analysis. Format: ADME, organism-based. To be noted: in vivo.
Data set [11] is described as follows: Ratio of drug uptake in Sprague-Dawley rat brain to plasma at 5 mg/kg, po after 1 hr by LC-MS/MS analysis. Format: ADME, organism-based. In short, it runs like this:
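Fasted male rats (n = 2) received the monotartrate salt orally at 5 mg kg⁻¹. Plasma, brain and CSF levels were measured 1 h after dosing, and the ratio was taken from mean values.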

Data set [12] is described as follows: Solubility of the compound at pH 7.4. Format: physicochemical. To be noted: buffer.
Data set [13] in a line: Cmax in Sprague-Dawley rat at 2 mg/kg, po by LC-MS/MS analysis. Format: ADME, organism-based. The arrangement: dose 2 mg/kg, route oral. The conditions noted are these: in vivo. In short, it runs like this: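 Male Sprague-Dawley rats (350–400 g) given monotartrate salt as 1 mg ml⁻¹ solution in 10:10:80 DMSO/Tween 80/water, 1 mg kg⁻¹ i.v. or 2 mg kg⁻¹ p.o.; peripheral whole blood sampled at 5, 15, 30 min and 1, 2, 4, 6, 8 h; concentrations by LC-MS/MS.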

Data set [14] can be described thus: AUC (0 to infinity) in Sprague-Dawley rat at 1 mg/kg, iv by LC-MS/MS analysis. Format: ADME, organism-based. Also noted: dose 1 mg/kg, route intravenous, time infinity. To be noted: in vivo.
Data set [15] in a line: Oral bioavailability in Sprague-Dawley rat at 2 mg/kg by LC-MS/MS analysis. Format: ADME, organism-based. The conditions noted are these: in vivo.
A short description of data set [16]: AUC (0 to infinity) in Sprague-Dawley rat at 2 mg/kg, po by LC-MS/MS analysis. The conditions noted are these: in vivo. Format: ADME, organism-based. The arrangement: dose 2 mg/kg, time infinity, route oral. In short, it runs like this:
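Male Sprague-Dawley rats (350–400 g) dosed orally as the monotartrate salt, a 1 mg ml⁻¹ solution in 10:10:80 DMSO/Tween 80/water (v/v/v). Peripheral whole blood sampled at 5, 15 and 30 min and 1, 2, 4, 6 and 8 h post-dose. Concentrations measured by LC-MS/MS.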

Data set [17] is described as follows: Ratio of drug uptake in C57B16 mouse brain to plasma at 10 mg/kg, ip after 30 mins by LC-MS/MS analysis. Format: ADME, organism-based. To be noted: 0.5 h. In short, it runs like this:
(§2)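 C57Bl6 mice (n = 6) were given the monotartrate salt i.p. at 10 mg kg⁻¹ (1 mg ml⁻¹ in DMSO/Tween 80/water 1:1:8). Plasma (EDTA) and brain were taken at 30 and 120 min. Brain homogenate was precipitated with acetonitrile, levels were measured by LC-MS/MS, and values were derived by noncompartmental fitting.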

Data set [18] in a line: Ratio of drug uptake in C57B16 mouse brain to plasma at 10 mg/kg, ip after 120 mins by LC-MS/MS analysis. Format: ADME, organism-based. The conditions noted are these: 2 h. In short, it runs like this: as §2

What is called Vdss is the apparent volume that relates the amount in the body to the concentration in plasma or blood. The low end stands for little distribution into tissue, the high end for wide distribution into tissue. For orientation: Cmax means the highest concentration seen after dosing. Broadly, the solubility is the dissolved amount per volume that the medium holds. Lower therefore signals little dissolved substance. For the compound `CCc1cc(F)c2nc(N3CCC(NC4CCOCC4)CC3)c(-c3nc(C)no3)c(C)c2c1.O=C(O)C(O)C(O)C(=O)O`, the distribution volume (Vdss) was 13.8 L/kg in [1] and 7.72 L/kg in [7]. Further, the AUCt in [2] was found to be 153 ng·h/mL; in [4], 232 ng·h/mL; in data set [6], 725 ng·h/mL; in data set [9], 265 ng·h/mL. Also, the highest concentration (Cmax) in data set [3] is 39.1 ng/mL; in [8], 80.9 ng/mL. In addition, the figures for the F in [5] and in [10] were 30.2% and 12%, respectively. Further, the BPR in data set [11] worked out at 2.2. In [12], this compound displayed a solubility of 74 µM.

Usually AUC stands for the area under the concentration-time curve, a measure of exposure. For the compound `Cc1ccc2nc(N3CCC(NC4CCOCC4)CC3)c(-c3nc(C)no3)cc2c1.O=C(O)C(O)C(O)C(=O)O`, the Cmax in data set [13] was 110.16 ng/mL. The Vdss in [1] stood at 12.95 L/kg. Further, the AUC in [14] amounted to 12740 ng·min/mL; in data set [16], 1705 ng·min/mL. In data set [15], this compound returned an F of 20%. Also, the values for the BPR in [17] and in data set [18] were 2.9 and 3.8, respectively.
